# Assay results published in ChEMBL document CHEMBL1121917, “Structure--activity relationships in a broad-spectrum anthelmintic series. Acid chloride phenylhydrazones. 1. Aryl substitutions and chloride variations” (1981).
# Experiments:
# Canis familiaris [1] = species: Canis familiaris; assay: Percent reduction in Uncinaria eggs per gram, after oral treatment of 10 mg/dog dose of compound in a double treatment; type: functional, Canis lupus familiaris, Egg
# Canis familiaris [2] = species: Canis familiaris; assay: Percent reduction in Uncinaria eggs per gram, after oral treatment of 20 mg/dog dose of compound in a triple treatment; type: functional, Canis lupus familiaris, Egg
# Canis familiaris [3] = species: Canis familiaris; assay: Percent reduction in Uncinaria eggs per gram, after oral treatment of 25 mg/dog dose of compound in a single treatment; type: functional, Canis lupus familiaris, Egg
# Canis familiaris [4] = species: Canis familiaris; assay: Percent reduction in Ancylostoma eggs per gram, after oral treatment of 20 mg/dog dose of compound in a single treatment; type: functional, Canis lupus familiaris, Egg
# Procedure, shortened: (§1)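 Dogs naturally infected with Toxascaris leonina were experimentally infected with mixed Ancylostoma caninum and Uncinaria stenocephala larvae. Finely ground compound was given orally in gelatin capsules. Fecal egg counts were taken three times before and three times after treatment, and activity was taken as the fall in egg counts.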
# Canis familiaris [5] = species: Canis familiaris; assay: Percent reduction in Ancylostoma eggs per gram, after oral treatment of 20 mg/dog dose of compound in a triple treatment; type: functional, Canis lupus familiaris, Egg; procedure, shortened: as §1
# Canis familiaris [6] = species: Canis familiaris; assay: Percent reduction in Ancylostoma eggs per gram, after oral treatment of 25 mg/dog dose of compound in a single treatment; type: functional, Canis lupus familiaris, Egg; procedure, shortened: as §1
# Canis familiaris [7] = species: Canis familiaris; assay: Percent reduction in Ancylostoma eggs per gram, after oral treatment of 10 mg/dog dose of compound in a double treatment; type: functional, Canis lupus familiaris, Egg; procedure, shortened: as §1
# Mus musculus [8] = species: Mus musculus; assay: Percent clearance of Hymenolepis nana from mouse after oral treatment of 1.5 mg/mouse/day; type: functional
# Procedure, shortened: (§2)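 Mice naturally carrying Syphacia obvelata were experimentally infected with Nematospiroides dubius and Hymenolepis nana, then grouped after a 2-week prepatency. Finely ground compound was suspended in aqueous 0.10% carboxymethylcellulose, 0.04% polysorbate 80 and 0.0042% polyparaben, and 0.1 mL was given orally by cannula once daily for 4 days to five mice. Necropsy followed 2 days later, scoring presence or absence of each parasite. Control clearance was subtracted from the treated clearance.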
# Ovis aries [9] = assay: Percent reduction in Trichuris eggs per gram, after treatment with 100 mg/kg dose of compound perorally in sheep; type: functional, Egg; settings: route oral
# Procedure, shortened: (§3)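 Naturally parasitized lambs, dosed orally either with a suspension by stomach tube or with finely ground compound in gelatin capsules by balling gun. Activity was scored by the clinical test method, meaning a significant fall in helminth egg counts after treatment.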
# Ovis aries [10] = assay: Percent reduction in Haemonchus eggs per gram, after treatment with 100 mg/kg dose of compound perorally in sheep; type: functional, Egg; settings: route oral
# Procedure, shortened: (§4)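 Naturally parasitized lambs received compound orally, either as the aqueous suspension by stomach tube or as finely ground powder in gelatin capsules by balling gun. Activity was judged by the clinical test method, as a significant decrease in posttreatment helminth egg counts.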
# Ovis aries [11] = assay: Percent reduction in Haemonchus eggs per gram, after treatment with 200 mg/kg dose of compound perorally in sheep; type: functional, Egg; settings: dose 200 mg/kg; route oral
# Procedure, shortened: (§5)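 Naturally parasitized lambs were dosed orally at the stated mg/kg. Dosing was either as a suspension of finely ground compound by stomach tube, or as ground compound weighed into gelatin capsules and given by balling gun. Activity was scored by the clinical test method: the decrease in posttreatment helminth eggs per gram.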
# Ovis aries [12] = assay: Percent reduction in Oesophagostomum eggs per gram, after treatment with 100 mg/kg dose of compound perorally in sheep; type: functional, Egg; settings: route oral; procedure, shortened: as §5
# Ovis aries [13] = assay: Percent reduction in Oesophagostomum eggs per gram, after treatment with 200 mg/kg dose of compound perorally in sheep; type: functional, Egg; settings: dose 200 mg/kg; route oral; procedure, shortened: as §5
# Ovis aries [14] = assay: Percent reduction in Trichostrongylus eggs per gram, after treatment with 100 mg/kg dose of compound perorally in sheep; type: functional, Egg; settings: route oral; procedure, shortened: as §3
# Ovis aries [15] = assay: Percent reduction in Ostertagia eggs per gram, after treatment with 100 mg/kg dose of compound perorally in sheep; type: functional, Egg; settings: route oral; procedure, shortened: as §5
# Ovis aries [16] = assay: Percent reduction in Ostertagia eggs per gram, after treatment with 200 mg/kg dose of compound perorally in sheep; type: functional, Egg; settings: route oral; procedure, shortened: as §3
# Ovis aries [17] = assay: Percent reduction in Trichostrongylus eggs per gram, after treatment with 200 mg/kg dose of compound perorally in sheep; type: functional, Egg; settings: route oral; procedure, shortened: as §3
# Ovis aries [18] = assay: Percent reduction in Strongyloides eggs per gram, after treatment with 100 mg/kg dose of compound perorally in sheep; type: functional, Egg; settings: route oral; procedure, shortened: as §3
# Mus musculus [19] = species: Mus musculus; assay: Percent clearance of Syphacaia obvelata from mouse after oral treatment of 1.5 mg/mouse/day; type: functional; procedure, shortened: as §2
# Canis familiaris [20] = species: Canis familiaris; assay: Percent reduction in Uncinaria eggs per gram, after oral treatment of 20 mg/dog dose of compound in a single treatment; type: functional, Canis lupus familiaris, Egg
# Ovis aries [21] = assay: Percent reduction in Strongyloides eggs per gram, after treatment with 200 mg/kg dose of compound perorally
# Ovis aries [22] = assay: Percent reduction in Trichostrongylus eggs per gram, after treatment with 150 mg/kg dose of compound intraperitoneally in sheep; settings: route intraperitoneal
# Ovis aries [23] = assay: Percent reduction in Cooperia eggs per gram, after treatment with 100 mg/kg dose of compound perorally in sheep; type: functional, Egg; settings: route oral; procedure, shortened: as §4
# Ovis aries [24] = assay: Percent reduction in Haemonchus eggs per gram, after treatment of 100 mg/kg dose of compound perorally in sheep; type: functional, Egg; settings: route oral; procedure, shortened: as §4
# Canis familiaris [25] = species: Canis familiaris; assay: Percent reduction in Uncinaria eggs per gram, after oral treatment of 75 mg/dog dose of compound in a single treatment; type: functional, Canis lupus familiaris, Egg
# Canis familiaris [26] = species: Canis familiaris; assay: Percent reduction in Toxascaris eggs per gram, after oral treatment of 75 mg/dog dose of compound in a single treatment; type: functional, Canis lupus familiaris, Egg
# Procedure, shortened: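 Dogs naturally infected with Toxascaris leonina were experimentally infected with mixed Ancylostoma caninum and Uncinaria stenocephala larvae. Finely ground compound was given orally in gelatin capsules. Three egg count determinations were made before and three after treatment in each experiment.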
# Mus musculus [27] = species: Mus musculus; assay: Percent clearance of Nematospiroides dubius from mouse after oral treatment of 0.45 mg/mouse/day; type: functional; procedure, shortened: as §2
# Mus musculus [28] = species: Mus musculus; assay: Percent clearance of Syphacaia obvelata from mouse after oral treatment of 0.45 mg/mouse/day; type: functional; procedure, shortened: as §2
# Ovis aries [29] = assay: Percent reduction in Trichostrongylus eggs per gram, after treatment with 400 mg/kg dose of compound perorally in sheep; type: functional, Egg; settings: route oral; procedure, shortened: as §3
# Ovis aries [30] = assay: Percent reduction in Trichuris eggs per gram, after treatment with 200 mg/kg dose of compound perorally in sheep; type: functional, Egg; settings: dose 200 mg/kg; route oral; procedure, shortened: as §3
# Ovis aries [31] = assay: Percent reduction in Trichuris eggs per gram, after treatment with 400 mg/kg dose of compound perorally in sheep; type: functional, Egg; settings: route oral; procedure, shortened: as §3
# Ovis aries [32] = assay: Percent reduction in Haemonchus eggs per gram, after treatment of 200 mg/kg dose of compound perorally in sheep; type: functional, Egg; settings: route oral; procedure, shortened: as §4
# Ovis aries [33] = assay: Percent reduction in Strongyloides eggs per gram, after treatment with 400 mg/kg dose of compound perorally in sheep; type: functional, Egg; settings: route oral; procedure, shortened: as §3
# Ovis aries [34] = assay: Percent reduction in Ostertagia eggs per gram, after treatment with 400 mg/kg dose of compound perorally in sheep; type: functional, Egg; settings: route oral; procedure, shortened: as §3
# Ovis aries [35] = assay: Percent reduction in Trichostrongylus eggs per gram, after treatment of 200 mg/kg dose of compound perorally in sheep; type: functional, Egg; settings: route oral
# Procedure, shortened: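 Lambs naturally parasitized with helminths. Finely ground compound was given orally, either as an aqueous suspension by stomach tube or weighed into gelatin capsules given by balling gun. Activity was assessed by the clinical test method: the reduction in helminth egg counts after treatment.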
# Ovis aries [36] = assay: Percent reduction in Oesophagostomum eggs per gram, after treatment of 200 mg/kg dose of compound perorally in sheep; type: functional, Egg; settings: route oral; procedure, shortened: as §5
# Ovis aries [37] = assay: Percent reduction in Ostertagia eggs per gram, after treatment of 200 mg/kg dose of compound perorally in sheep; type: functional, Egg; settings: route oral; procedure, shortened: as §5
# Ovis aries [38] = assay: Percent reduction in Strongyloides eggs per gram, after treatment with 200 mg/kg dose of compound perorally in sheep; type: functional, Egg; settings: route oral; procedure, shortened: as §3
# Ovis aries [39] = assay: Percent reduction in Haemonchus eggs per gram, after treatment with 400 mg/kg dose of compound perorally in sheep; type: functional, Egg; settings: route oral; procedure, shortened: as §5
smiles,measurement,setting,value
CCCCOc1ccc(/C(Cl)=N/Nc2ccccc2)cc1,Reduction,Canis familiaris [1],75%
same,Reduction,Canis familiaris [2],100%
same,Reduction,Canis familiaris [3],67%
same,Reduction,Canis familiaris [4],86%
same,Reduction,Canis familiaris [5],0%
same,Reduction,Canis familiaris [6],100%
same,Reduction,Canis familiaris [7],92%
same,Parasite_Clearance,Mus musculus [8],100%
same,Reduction,Ovis aries [9],100%
same,Reduction,Ovis aries [10],100%
same,Reduction,Ovis aries [11],100%
same,Reduction,Ovis aries [12],100%
same,Reduction,Ovis aries [13],100%
same,Reduction,Ovis aries [14],100%
same,Reduction,Ovis aries [15],100%
same,Reduction,Ovis aries [16],100%
same,Reduction,Ovis aries [17],100%
same,Reduction,Ovis aries [18],32%
same,Parasite_Clearance,Mus musculus [19],100%
same,Reduction,Canis familiaris [20],86%
same,Reduction,Ovis aries [21],100%
same,Reduction,Ovis aries [22],0%
Cl/C(=N\Nc1ccc(Cl)c(Cl)c1Cl)c1ccccc1,Reduction,Ovis aries [9],0%
same,Reduction,Ovis aries [12],0%
same,Reduction,Ovis aries [14],0%
same,Reduction,Ovis aries [15],0%
same,Reduction,Ovis aries [23],89%
same,Reduction,Ovis aries [24],0%
same,Reduction,Ovis aries [18],95%
Fc1c(F)c(F)c(/C(Cl)=N/Nc2ccccc2)c(F)c1F,Reduction,Canis familiaris [25],100%
same,Reduction,Canis familiaris [26],71.4%
same,Parasite_Clearance,Mus musculus [27],0%
same,Parasite_Clearance,Mus musculus [28],0%
same,Reduction,Ovis aries [29],96%
same,Reduction,Ovis aries [30],10%
same,Reduction,Ovis aries [31],88%
same,Reduction,Ovis aries [32],85%
same,Reduction,Ovis aries [33],99%
same,Reduction,Ovis aries [34],95%
same,Reduction,Ovis aries [35],0%
same,Reduction,Ovis aries [36],100%
same,Reduction,Ovis aries [37],93%
same,Reduction,Ovis aries [38],93%
same,Reduction,Ovis aries [39],96%
